# Laboratory results as given in ChEMBL document CHEMBL1149790, “Synthesis of some novel thiourea derivatives obtained from 5-[(4-aminophenoxy)methyl]-4-alkyl/aryl-2,4-dihydro-3H-1,2,4-triazole-3-thiones and evaluation as antiviral/anti-HIV and anti-tuberculosis agents” (Eur J Med Chem, 2008).
# The source made the active and inactive calls. No cut-off for these calls is given here.
# Key:
# [1] = test system: Coxsackievirus B4; assay: Antiviral activity against Coxsackie virus B4 in african green monkey Vero cells assessed as reduction of virus-induced cytopathogenicity; format: functional; settings: Enterovirus B
# How it was run: (§1)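 Confluent cell monolayers (E6SM, HEL, HeLa or Vero, per line) inoculated with 100 CCID50 virus; 1 h adsorption, residual virus removed, then incubated with compound at 400, 200, 100 … µg/ml. Cytopathicity scored once complete in untreated virus controls; MIC = concentration inhibiting virus-induced cytopathicity.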
# [2] = test system: Sindbis virus; assay: Antiviral activity against Sindbis virus in african green monkey Vero cells assessed as reduction of virus-induced cytopathogenicity; format: functional; how it was run: as §1
# [3] = Cytotoxicity against human HEL cells assessed as reduction of cell growth; format: cell-based
# How it was run: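 HEL cells; CC50 = compound concentration reducing cell growth by 50%.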
# [4] = test system: Mammalian orthoreovirus 1; assay: Antiviral activity against Reo virus 1 in african green monkey Vero cells assessed as reduction of virus-induced cytopathogenicity; format: functional; how it was run: as §1
# [5] = test system: Vesicular stomatitis virus; assay: Antiviral activity against in Vesicular stomatitis virus in human E6SM cells assessed as reduction of virus-induced cytopathogenicity; format: functional; how it was run: as §1
# [6] = test system: Human immunodeficiency virus 1; assay: Antiviral activity against HIV1 3B in human MT4 cells assessed as protection against virus-induced cytopathogenicity by MTT assay; format: functional, organism-based; design: Activity: concentration or dose not given beside the values; settings: for IC50: Human immunodeficiency virus 1, 3B, MT4
# How it was run: (§2)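 MT-4 cells at 6 × 10⁵ cells/ml infected with HIV-1 IIIB or HIV-2 ROD at 100–300 CCID50; compounds in serial five-fold dilutions, triplicate mock- and virus-infected wells. MTT viability read at 540 and 690 nm after 5 days, median OD of three wells; EC50 = 50% protection from viral cytopathic effect.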
# [7] = test system: Human alphaherpesvirus 2; assay: Antiviral activity against HSV2 G in human E6SM cells assessed as reduction of virus-induced cytopathogenicity; format: functional; settings: Human alphaherpesvirus 2, G; how it was run: as §1
# [8] = test system: Human respirovirus 3; assay: Antiviral activity against Parainfluenza 3 virus in african green monkey Vero cells assessed as reduction of virus-induced cytopathogenicity; format: functional; how it was run: as §1
# [9] = test system: Mycobacterium tuberculosis; assay: Antitubercular activity against Mycobacterium tuberculosis H37Rv at 6.25 ug/ml by MABA assay; format: functional
# [10] = test system: Human immunodeficiency virus 2; assay: Antiviral activity against HIV2 ROD in human MT4 cells assessed as protection against virus-induced cytopathogenicity by MTT assay; format: functional, organism-based; design: Activity: concentration or dose not given beside the values; settings: for IC50: Human immunodeficiency virus 2, ROD, MT4; how it was run: as §2
# [11] = Cytotoxicity against human MT4 cells by MTT assay; format: cell-based
# How it was run: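 Mock-infected MT-4 cells (6 × 10⁵ cells/ml) with serial five-fold compound dilutions in triplicate; MTT reduction read at 540 and 690 nm after 5 days, median OD of three wells; CC50 = concentration reducing OD540 of mock-infected control by 50%.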
# [12] = test system: Human alphaherpesvirus 3; assay: Antiviral activity against TK- VZV 07/1 infected HEL cells assessed as reduction in virus plaque formation; format: functional, organism-based; settings: Human alphaherpesvirus 3, 07/1, HEL
# [13] = test system: Punta Toro virus; assay: Antiviral activity against Punta Toro virus in african green monkey Vero cells assessed as reduction of virus-induced cytopathogenicity; format: functional; how it was run: as §1
# [14] = test system: Human alphaherpesvirus 1; assay: Antiviral activity against thymidine kinase deficient and acyclovir resistant HSV1 KOS in human HEL cells assessed as reduction of virus-induced cytopathogenicity; format: functional; settings: Human alphaherpesvirus 1, KOS; how it was run: as §1
# [15] = Cytotoxicity against human HEL cells assessed as alteration of cell morphology; format: cell-based
# How it was run: (§3)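 Uninfected cell cultures exposed to test compounds alongside antiviral assays; minimum cytotoxic concentration (MCC) = concentration causing a microscopically detectable alteration of cell morphology.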
# [16] = Cytotoxicity against human HeLa cells; format: cell-based; how it was run: as §3
# [17] = test system: Human betaherpesvirus 5; assay: Antiviral activity against human cytomegalovirus AD169 infected HEL cells assessed as reduction in virus plaque formation; format: functional, organism-based; settings: Human betaherpesvirus 5, AD169, HEL
# [18] = test system: Human betaherpesvirus 5; assay: Antiviral activity against human cytomegalovirus Davis infected HEL cells assessed as reduction in virus plaque formation; format: functional, organism-based; settings: Human betaherpesvirus 5, Davis
# [19] = test system: Human alphaherpesvirus 3; assay: Antiviral activity against TK+ VZV OKA infected HEL cells assessed as reduction in virus plaque formation; format: functional, organism-based; settings: Human alphaherpesvirus 3, OKA
# [20] = Cytotoxicity against human E6SM cells; format: cell-based; settings: E6SM cells; how it was run: as §3
# [21] = test system: Coxsackievirus B4; assay: Antiviral activity against Coxsackie virus B4 in human HeLa cells assessed as inhibition of virus-induced cytopathogenicity; format: functional; settings: Enterovirus B; how it was run: as §1
# [22] = test system: Vesicular stomatitis virus; assay: Antiviral activity against in Vesicular stomatitis virus in human HEL cells assessed as reduction of virus-induced cytopathogenicity; format: functional; how it was run: as §1
# [23] = test system: Vero; assay: Cytotoxicity against african green monkey Vero cells; format: cell-based; settings: chlorocebus sabaeus; how it was run: as §3
# [24] = test system: Vesicular stomatitis virus; assay: Antiviral activity against vesicular stomatitis virus in human HeLa cells assessed as inhibition of virus-induced cytopathogenicity; format: functional; how it was run: as §1
# [25] = test system: Human alphaherpesvirus 2; assay: Antiviral activity against HSV2 G in human HEL cells assessed as reduction of virus-induced cytopathogenicity; format: functional; settings: Human alphaherpesvirus 2, G; how it was run: as §1
# [26] = test system: Human alphaherpesvirus 1; assay: Antiviral activity against HSV1 KOS in human E6SM cells assessed as reduction of virus-induced cytopathogenicity; format: functional; settings: Human alphaherpesvirus 1, KOS; how it was run: as §1
# [27] = test system: Human alphaherpesvirus 1; assay: Antiviral activity against thymidine kinase deficient and acyclovir resistant HSV1 KOS in human E6SM cells assessed as reduction of virus-induced cytopathogenicity; format: functional; settings: Human alphaherpesvirus 1, KOS; how it was run: as §1
# [28] = test system: Human alphaherpesvirus 1; assay: Antiviral activity against HSV1 KOS in human HEL cells assessed as reduction of virus-induced cytopathogenicity; format: functional; settings: Human alphaherpesvirus 1, KOS; how it was run: as §1
# [29] = test system: Respiratory syncytial virus; assay: Antiviral activity against respiratory syncytial virus in human HeLa cells assessed as inhibition of virus-induced cytopathogenicity; format: functional; how it was run: as §1
Compound,MIC [1],MIC [2],CC50 [3],MIC [4],MIC [5],Activity [6],IC50 [6],MIC [7],MIC [8],Activity [10],IC50 [10],CC50 [11],EC50 [12],MIC [13],MIC [14],MCC [15],MCC [16],EC50 [17],EC50 [18],EC50 [19],also measured
CCn1c(COc2ccc(NC(=S)NC)cc2)n[nH]c1=S,> 80 µg/mL,> 80 µg/mL,> 50 µg/mL,> 80 µg/mL,> 400 µg/mL,1.5%,> 68.1 µg/mL,> 400 µg/mL,> 80 µg/mL,2%,> 77.9 µg/mL,76.8 µg/mL,88 µg/mL,> 80 µg/mL,> 400 µg/mL,> 400 µg/mL,400 µg/mL,63 µg/mL,> 100 µg/mL,> 100 µg/mL,Activity [9]: inactive; MCC [20]: > 400 µg/mL; MIC [21]: > 80 µg/mL; MIC [22]: > 400 µg/mL; Activity [23]: 400 µg/mL; MIC [24]: > 80 µg/mL; MIC [25]: > 400 µg/mL; MIC [26]: > 400 µg/mL; MIC [27]: > 400 µg/mL; MIC [28]: > 400 µg/mL; MIC [29]: > 80 µg/mL
C=CCNC(=S)Nc1ccc(OCc2n[nH]c(=S)n2CC)cc1,48 µg/mL,48 µg/mL,> 50 µg/mL,> 80 µg/mL,> 400 µg/mL,3%,> 72.3 µg/mL,240 µg/mL,> 80 µg/mL,2%,> 71.4 µg/mL,75.9 µg/mL,42 µg/mL,> 80 µg/mL,240 µg/mL,> 400 µg/mL,400 µg/mL,45 µg/mL,45 µg/mL,41 µg/mL,inhibition at 6.25 µg/mL [9]: 75%; MCC [20]: > 400 µg/mL; MIC [21]: > 80 µg/mL; MIC [22]: > 400 µg/mL; Activity [23]: 400 µg/mL; MIC [24]: > 80 µg/mL; MIC [25]: 240 µg/mL; MIC [26]: > 400 µg/mL; MIC [27]: 240 µg/mL; MIC [28]: > 400 µg/mL; MIC [29]: > 80 µg/mL
Cn1c(COc2ccc(NC(=S)Nc3ccccc3)cc2)n[nH]c1=S,> 80 µg/mL,> 80 µg/mL,> 50 µg/mL,> 80 µg/mL,> 80 µg/mL,3.5%,> 98.9 µg/mL,> 80 µg/mL,> 80 µg/mL,6.5%,> 87.8 µg/mL,≥ 87.8 µg/mL,38 µg/mL,> 80 µg/mL,> 80 µg/mL,400 µg/mL,> 400 µg/mL,66 µg/mL,49 µg/mL,33 µg/mL,inhibition at 6.25 µg/mL [9]: 70%; MCC [20]: 400 µg/mL; MIC [21]: > 400 µg/mL; MIC [22]: > 80 µg/mL; Activity [23]: 400 µg/mL; MIC [24]: > 400 µg/mL; MIC [25]: > 80 µg/mL; MIC [26]: > 80 µg/mL; MIC [27]: > 80 µg/mL; MIC [28]: > 80 µg/mL; MIC [29]: > 400 µg/mL
